Data published in paper PMC5644118 (Chemical Science, 2014).

Target: heparin-stabilized human rhSkin β-tryptase (Homo sapiens, UniProt P20231)
Assay: β-tryptase enzyme inhibition assay
Assay type: biochemical
Method in brief: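 Heparin-stabilized recombinant human skin β-tryptase in 50 mM Tris-HCl, pH 7.4, run in a high-throughput format. Activity was read as release of free AMC from the cleaved Gly-Pro-Arg-AMC peptide substrate. Inhibition mode was assessed by Dixon plots (1/v against inhibitor concentration) at substrate 25, 50, 75, 100, 150 and 200 μM.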

Sequence of heparin-stabilized human rhSkin β-tryptase (P20231 31-275): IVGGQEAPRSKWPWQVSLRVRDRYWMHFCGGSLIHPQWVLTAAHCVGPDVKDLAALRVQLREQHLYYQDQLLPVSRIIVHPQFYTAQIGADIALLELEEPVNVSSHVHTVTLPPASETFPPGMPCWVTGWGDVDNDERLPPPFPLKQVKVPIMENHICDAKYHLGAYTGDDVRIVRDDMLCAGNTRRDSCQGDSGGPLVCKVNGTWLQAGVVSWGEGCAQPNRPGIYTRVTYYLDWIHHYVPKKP

inhibition of β-tryptase (in words): no inhibition of β-tryptase at all
Structure (SMILES): C[C@H](NC(=O)CNC(=O)CCC(=O)N/N=C/c1cc(/C=N/NC(=O)CCC(=O)NCC(=O)N[C@@H](C)C(=O)N[C@@H](Cc2ccccc2)C(=O)N[C@@H](CCC(=O)O)C(N)=O)cc(/C=N/NC(=O)CCC(=O)NCC(=O)N[C@@H](C)C(=O)N[C@@H](Cc2ccccc2)C(=O)N[C@@H](CCC(=O)O)C(N)=O)c1)C(=O)N[C@@H](Cc1ccccc1)C(=O)N[C@@H](CCC(=O)O)C(N)=O [5(E)3]
